Assay results published in ChEMBL document CHEMBL2380272, “Biological evaluation of bisbenzaldehydes against four Mycobacterium species” (Eur J Med Chem, 2013).
Values after ≈ are worked out from the molar mass of the structure shown.

Columns and labels:
Salmonella typhimurium [1] = experiment: Genotoxicity in recombinant Salmonella typhimurium TA104 expressing Vibrio fisheri luxabcd genes under transcriptional control of recN2-4 promoter assessed as concentration required to cause DNA damage measured every 5 mins for 4 hrs by vitotox assay in presence of S9 fraction; assay type: toxicity, organism-based; details: salmonella enterica subsp. enterica serovar typhimurium, s9, 4 h
Method in brief: (§1)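 VITOTOX genox strain TA104 recN2-4 (recN promoter driving lux). Grown 16 h at 36 °C in poor LB, diluted 125-fold and shaken 1 h, then diluted 10-fold; rat aroclor S9 added for +S9 runs. Incubated at 30 °C with light read every 5 min for 4 h. Signal/noise = exposed over unexposed light. Highest concentration tested 10 µM.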

[2] = Toxicity in recombinant Salmonella typhimurium TA104 expressing luxabcd genes under transcriptional control of constitutive pr1 promoter assessed as concentration required to reduce cell viability measured every 5 mins for 4 hrs by vitotox assay in presence of S9 fraction; assay type: organism-based; details: salmonella enterica subsp. enterica serovar typhimurium; read-out: Activity
Method in brief: (§2)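 Cytox strain TA104 pr1 (constitutive promoter driving lux), run alongside the genox strain. Grown in poor LB at 36 °C for 16 h, diluted 125-fold and shaken 1 h, then diluted 10-fold, with or without aroclor-rat S9. Luminescence read at 30 °C every 5 min over 4 h; a drop in light signal indicates reduced viability. Top concentration 10 µM.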

Salmonella typhimurium [3] = experiment: Toxicity in recombinant Salmonella typhimurium TA104 expressing luxabcd genes under transcriptional control of constitutive pr1 promoter assessed as concentration required to reduce cell viability measured every 5 mins for 4 hrs by vitotox assay in absence of S9 fraction; assay type: organism-based; details: salmonella enterica subsp. enterica serovar typhimurium; method in brief: as §2
Salmonella typhimurium [4] = experiment: Genotoxicity in recombinant Salmonella typhimurium TA104 expressing Vibrio fisheri luxabcd genes under transcriptional control of recN2-4 promoter assessed as concentration required to cause DNA damage measured every 5 mins for 4 hrs by vitotox assay in absence of S9 fraction; assay type: toxicity, organism-based; details: salmonella enterica subsp. enterica serovar typhimurium; method in brief: as §1
[5] = Cytotoxicity against human HepG2/C3A cells assessed as cell viability at 180 uM after 24 hrs by neutral red uptake assay relative to control; assay type: cell-based; details: read-out: Activity
Method in brief: (§3)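 C3A cells grown in DMEM + 10% FCS, 40 000 cells/well, recovered overnight at 37 °C, 5% CO2. Exposed 24 h to serial dilutions in DMEM + 10% FCS from 18 mM DMSO stocks, DMSO limited to 1%. Neutral red added for 3 h, cells washed, dye extracted with ethanol/acetic acid (50%/1%), OD read at 540 nm with 620 nm reference. Viability expressed as % of untreated cells.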

[6] = Cytotoxicity against human HepG2/C3A cells assessed as cell viability at 120 uM after 24 hrs by neutral red uptake assay relative to control; assay type: cell-based; details: read-out: Activity; method in brief: as §3
[7] = Cytotoxicity against human HepG2/C3A cells assessed as cell viability at 60 uM after 24 hrs by neutral red uptake assay relative to control; assay type: cell-based; details: read-out: Activity; method in brief: as §3
[8] = test system: Mycobacterium tuberculosis; experiment: Antimycobacterial activity against Mycobacterium tuberculosis H37Rv infected in mouse J774.A1 cells at 1 MOI assessed as intracellular bacterial growth inhibition at 0.1 uM after 1 hr by luciferase reporter gene assay relative to control; assay type: functional; details: J774.A1, 1 h, read-out: GI
[9] = test system: Mycobacterium tuberculosis; experiment: Antimycobacterial activity against Mycobacterium tuberculosis H37Rv infected in mouse J774.A1 cells at 1 MOI assessed as intracellular bacterial growth inhibition at 1 uM after 1 hr by luciferase reporter gene assay relative to control; assay type: functional; details: J774.A1, 1 h, read-out: GI
[10] = test system: Mycobacterium tuberculosis; experiment: Antimycobacterial activity against Mycobacterium tuberculosis H37Rv infected in mouse J774.A1 cells at 1 MOI assessed as intracellular bacterial growth inhibition at 10 uM after 1 hr by luciferase reporter gene assay relative to control; assay type: functional; details: J774.A1, 1 h, read-out: GI
[11] = Selectivity index, ratio of NI50 for human HepG2/C3A cells to MIC50 for Mycobacterium tuberculosis H37Rv ATCC 27294; assay type: functional
[12] = Potency index, ratio of MIC50 for Mycobacterium avium subsp. paratuberculosis ATCC 19698 to MIC50 for Mycobacterium bovis AN5; assay type: functional
[13] = Potency index, ratio of MIC50 for Mycobacterium avium subsp. avium ATCC 15769 to MIC50 for Mycobacterium bovis AN5; assay type: functional
Mycobacterium ulcerans = experiment: Antimycobacterial activity against Mycobacterium ulcerans 1615 assessed as growth inhibition after 6 days by luciferase reporter gene assay; assay type: functional; details: Mycobacterium ulcerans, 1615, 144 h
Method in brief: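 M. ulcerans 1615 carrying pSMT1 luciferase reporter plasmid, stock grown as surface pellicle on Sauton medium, cultured at 32 °C. Serial compound dilutions in 7H9 + 10% FCS from 10 mM DMSO stocks, tested in triplicate. Filtered bacteria added at 50 000 RLU/mL. After 6 days, wells collected and washed with PBS, 1% n-decanal in ethanol added, light read over 10 s. MIC50 = concentration giving 50% inhibition versus untreated.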

[14] = test system: Mycobacterium avium subsp. paratuberculosis; experiment: Antimycobacterial activity against Mycobacterium avium subsp. paratuberculosis ATCC 19698 assessed as growth inhibition after 6 days by luciferase reporter gene assay; assay type: functional; details: ATCC 19698, 144 h
Method in brief: (§4)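 Mycobacteria carrying the pSMT1 luciferase reporter plasmid. Compounds came from 10 mM DMSO stocks and were serially diluted in 7H9 + 10% FCS. Thawed bacteria were filtered, recovered 1 h at 37 °C, then added at 50 000 RLU/mL. After 6 days of culture, light was read for 10 s after adding 1% n-decanal. Triplicates were run, and MIC50 was the concentration giving 50% growth inhibition.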

[15] = Antimycobacterial activity against Mycobacterium avium subsp. avium ATCC 15769 assessed as growth inhibition after 6 days by luciferase reporter gene assay; assay type: functional; details: ATCC 15769, 144 h; method in brief: as §4
[16] = test system: Mycobacterium tuberculosis; experiment: Antimycobacterial activity against Mycobacterium tuberculosis H37Rv ATCC 27294 assessed as growth inhibition after 6 days by luciferase reporter gene assay; assay type: functional; details: H37Rv ATCC 27294, 144 h; method in brief: as §4
[17] = test system: Mycobacterium tuberculosis; experiment: Antimycobacterial activity against Mycobacterium tuberculosis H37Rv ATCC 27294 assessed as growth inhibition at 0.1 uM after 6 days by luciferase reporter gene assay relative to control; assay type: functional; details: H37Rv ATCC 27294, 144 h, read-out: GI
Method in brief: (§5)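 Luminescent M. tb H37Rv (hsp60-driven luciferase) in 7H9 + 10% FCS was seeded at 50 000 RLU/mL. Compounds were tested at 10, 1 and 0.1 µM from 10 mM DMSO stocks. After 6 days, luminescence was read with 1% n-decanal. Growth inhibition (%) was expressed against untreated culture, with triplicates.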

[18] = test system: Mycobacterium tuberculosis; experiment: Antimycobacterial activity against Mycobacterium tuberculosis H37Rv ATCC 27294 assessed as growth inhibition at 1 uM after 6 days by luciferase reporter gene assay relative to control; assay type: functional; details: H37Rv ATCC 27294, 144 h, read-out: GI; method in brief: as §5
[19] = test system: Mycobacterium tuberculosis; experiment: Antimycobacterial activity against Mycobacterium tuberculosis H37Rv ATCC 27294 assessed as growth inhibition at 10 uM after 6 days by luciferase reporter gene assay relative to control; assay type: functional; details: H37Rv ATCC 27294, 144 h, read-out: GI; method in brief: as §5
[20] = Genotoxicity in human HepG2/C3A cells assessed as DNA fragmentation at 0.75 mM after 24 hrs by alkaline comet assay (reference value: 6.65%); assay type: toxicity, cell-based; details: 750 µM
[21] = Genotoxicity in human HepG2/C3A cells assessed as DNA fragmentation at 0.5 mM after 24 hrs by alkaline comet assay (reference value: 6.65%); assay type: toxicity, cell-based; details: 500 µM

| SMILES | Activity (Salmonella typhimurium [1]) | MCC at 4 h [2] | Activity (Salmonella typhimurium [3]) | Activity (Salmonella typhimurium [4]) | viability at 24 h, 180 µM [5] | viability at 24 h, 120 µM [6] | viability at 24 h, 60 µM [7] | intracellular bacterial growth inhibition at 0.1 µM [8] | percent inhibition of intracellular bacterial growth at 1 µM [9] | intracellular bacterial growth inhibition at 10 µM [10] | Selectivity Index [11] | Ratio [12] | Ratio [13] | MIC50 (Mycobacterium ulcerans) | MIC50 [14] | MIC50 [15] | MIC50 [16] | inhibition of growth at 0.1 µM [17] | inhibition of growth at 1 µM [18] | inhibition of growth at 10 µM [19] | further results |
| --- | --- | --- | --- | --- | --- | --- | --- | --- | --- | --- | --- | --- | --- | --- | --- | --- | --- | --- | --- | --- | --- |
| O=Cc1ccc(OCCCCCCCCCCCOc2ccc(C=O)cc2)cc1 | > 10 µM | > 10 µM | > 10 µM | > 10 µM | 75.4% | 94.1% | 93.3% | 5.2% | 48.2% | 69.4% | >281.3 | 5 | 5 | 9.82 µM (≈ 3.89 µg/mL) | 4.23 µM (≈ 1.68 µg/mL) | 4.96 µM (≈ 1.97 µg/mL) | 0.64 µM (≈ 0.254 µg/mL) | 25% | 73% | 100% |  |
| O=Cc1ccc(OCCCCCCCCOc2ccc(C=O)cc2)cc1 | > 10 µM | > 10 µM | > 10 µM | > 10 µM | 69% | 95.3% | 97.9% | 0.6% | 42.9% | 58.7% | >211.8 | 5 | 5 | > 10 µM | 5.83 µM (≈ 2.07 µg/mL) | 5.36 µM (≈ 1.9 µg/mL) | 0.85 µM (≈ 0.301 µg/mL) | 13% | 64% | 99% |  |
| CCOS(C)(=O)=O [METHANESULFONIC ACID ETHYL ESTER] |  |  |  |  |  |  |  |  |  |  |  |  |  |  |  |  |  |  |  |  | Activity [20]: 65.15%; Activity [21]: 63.44% |
| O=Cc1ccc(OCCCCCCOc2ccc(C=O)cc2)cc1 | > 10 µM | > 10 µM | > 10 µM | > 10 µM | 59.3% | 85.9% | 93.4% | 3.2% | 46.6% | 52.6% | >216.9 | 5 | 5 | > 10 µM | 6.56 µM (≈ 2.14 µg/mL) | 6.18 µM (≈ 2.02 µg/mL) | 0.83 µM (≈ 0.271 µg/mL) | 15% | 65% | 99% |  |
| O=Cc1ccc(OCCCCCCCCCCOc2ccc(C=O)cc2)cc1 | > 10 µM | > 10 µM | > 10 µM | > 10 µM | 72.8% | 96.6% | 97.7% | 11.1% | 39.6% | 60.9% | >233.8 | 5 | 5 | > 10 µM | 5.45 µM (≈ 2.08 µg/mL) | 5.61 µM (≈ 2.15 µg/mL) | 0.77 µM (≈ 0.295 µg/mL) | 20% | 71% | 100% |  |
